Reference: publication PMC4216208 (Journal of Medicinal Chemistry, 2014)
“Also recorded” adds a separate entry of the source.

Experiments:
[1] = test system: C. elegans; test: Bioaccumulation in C. elegans; format: in vitro ADME, Caenorhabditis elegans; details: for worm concentration as share of the dose: at 6 h, dose 2 nmol/mg worm; for accumulation in C. elegans (in words): late-stage L4 worms, 10 μM (2 nmol/mg worm), 6 h, LC-MS of homogenates
Summary of the method: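 Synchronised C. elegans grown to late L4 on E. coli OP50 at 25 °C for 40 h, water-washed, and suspended in M9 at ~5−10 worms/μL. Dosed at 10 μM final (~2 nmol/mg worm) from DMSO stock, 6 or 12 h at rt. Washed in 0.1% SDS then water, frozen, lyophilised, weighed, extracted into cold MeOH/MeCN with internal standard. Quantified by LC-ESI-MS against blank-worm calibration; mean ± sd, n = 3.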

[2] = test system: HEK 293T/17 cells; test: Cell viability assay; format: cell-based, human; details: 1 and 10 μM, 24 h, MTS assay
Summary of the method: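 HEK 293T/17 cells (2 × 10^4) plated and held 24 h at 37 °C, then exposed to test compound at 1 and 10 μM final. Viability was read by MTS at 0.5 and 24 h after treatment.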

[3] = test system: O. volvulus L3 larvae; test: O. volvulus L3 molting inhibition; format: cell-based, Onchocerca volvulus; details: for inhibition at 1 µM: Onchocerca volvulus, read-out: inhibition of O. volvulus L3 molting
[4] = test system: HEK 293T/17 cells; test: Mitochondrial-uncoupling assay; format: cell-based, human; details: 50 μM compound, TMRE staining
Summary of the method: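 HEK 293T/17 cells were trypsinised and suspended at 1−2 × 10^6 cells/mL in DMEM with 10% FBS, then given test compound (50 μM) or DMSO for 30 min at 37 °C. TMRE (~450 nM final) was added for 30 min in the dark at 37 °C. Cells were washed twice in 0.2% BSA/PBS, resuspended, and read by plate fluorescence (em 575 nm). Unstained and DMSO controls were included; mean ± sd, n = 3.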

[5] = test system: EhCHT1; test: Chitinase activity assay, Entamoeba histolytica chitinase; format: biochemical; details: 10 μM final concentration
[6] = biological target: T1, PfCHT1 (Plasmodium falciparum, UniProt Q8I4R4); test: Chitinase activity assay, Plasmodium falciparum chitinase; format: biochemical; details: 10 μM final concentration
T1 sequence (Q8I4R4 29-378): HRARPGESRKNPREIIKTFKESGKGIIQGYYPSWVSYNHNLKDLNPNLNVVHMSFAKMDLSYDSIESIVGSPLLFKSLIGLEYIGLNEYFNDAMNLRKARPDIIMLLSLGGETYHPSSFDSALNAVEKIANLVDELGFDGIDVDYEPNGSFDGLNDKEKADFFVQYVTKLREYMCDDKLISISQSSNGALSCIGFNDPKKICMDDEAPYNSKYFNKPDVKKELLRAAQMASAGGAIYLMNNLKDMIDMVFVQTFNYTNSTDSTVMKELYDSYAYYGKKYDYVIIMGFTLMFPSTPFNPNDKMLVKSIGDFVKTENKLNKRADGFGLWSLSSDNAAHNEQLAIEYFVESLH

[7] = biological target: T2, BmCHT1 (Brugia malayi, UniProt P29030); test: Chitinase activity assay, Brugia malayi chitinase; format: biochemical; details: 10 μM final concentration
T2 sequence (P29030 23-504): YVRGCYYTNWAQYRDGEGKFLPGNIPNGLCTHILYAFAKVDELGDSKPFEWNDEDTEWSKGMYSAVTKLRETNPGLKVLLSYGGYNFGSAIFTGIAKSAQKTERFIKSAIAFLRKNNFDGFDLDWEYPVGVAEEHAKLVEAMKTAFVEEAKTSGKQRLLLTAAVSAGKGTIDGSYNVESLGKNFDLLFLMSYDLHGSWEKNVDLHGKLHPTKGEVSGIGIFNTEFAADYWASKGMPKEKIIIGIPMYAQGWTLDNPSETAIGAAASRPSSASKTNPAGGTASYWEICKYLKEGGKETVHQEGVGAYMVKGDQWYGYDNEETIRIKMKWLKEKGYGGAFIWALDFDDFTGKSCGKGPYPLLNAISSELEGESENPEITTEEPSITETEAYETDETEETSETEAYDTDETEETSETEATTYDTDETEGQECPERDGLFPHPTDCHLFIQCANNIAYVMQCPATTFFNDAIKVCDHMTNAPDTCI

[8] = biological target: T3, OvCHT1 (Onchocerca volvulus, UniProt Q25615); test: O. volvulus chitinase; format: biochemical; details: for inhibition of OvCHT1 at single concentration: 10 μM final concentration, relative to control (0.5% DMSO in water)
T3 sequence (Q25615 22-497): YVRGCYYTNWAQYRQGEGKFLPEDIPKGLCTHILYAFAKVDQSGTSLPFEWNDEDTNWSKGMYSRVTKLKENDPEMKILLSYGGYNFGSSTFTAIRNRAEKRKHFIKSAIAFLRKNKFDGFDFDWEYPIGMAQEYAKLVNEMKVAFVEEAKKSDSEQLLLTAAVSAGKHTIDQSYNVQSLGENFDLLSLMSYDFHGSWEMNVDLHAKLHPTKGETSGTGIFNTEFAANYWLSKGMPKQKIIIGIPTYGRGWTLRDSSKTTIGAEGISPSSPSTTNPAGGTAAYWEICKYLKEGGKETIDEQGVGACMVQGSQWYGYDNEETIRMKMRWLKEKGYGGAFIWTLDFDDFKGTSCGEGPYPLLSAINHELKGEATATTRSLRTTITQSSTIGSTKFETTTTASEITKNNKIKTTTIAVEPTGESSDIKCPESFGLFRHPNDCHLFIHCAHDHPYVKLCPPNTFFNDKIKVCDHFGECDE

[9] = 10 μM, 24 h preincubation, molting assessed day 6

| Compound | accumulation in C. elegans (in words) [1] | effect on O. volvulus L3 molting [3, 9] | mitochondrial-uncoupling (protonophoric) activity [4] | inhibition of EhCHT1 at single concentration [5] | inhibition of PfCHT1 at single concentration [6] | inhibition of BmCHT1 at single concentration [7] | inhibition of OvCHT1 at single concentration [8] | further results |
| --- | --- | --- | --- | --- | --- | --- | --- | --- |
| O=C(Nc1ccc2ccccc2c1)c1cc(I)cc(I)c1O [Compound 4a, 2-Hydroxy-3,5-diiodo-N-(naphthalen-2-yl)benzamide] | accumulated in C. elegans | completely abolished molting | mitochondrial-uncoupling activity |  |  |  |  | worm concentration as share of the dose [1]: less than 50%; effect on cell viability of HEK 293T/17 cells [2]: no considerable effect on cell viability; inhibition at 1 µM [3]: ≤ 84% |
| O=C(Nc1ccc(Oc2ccc(Cl)cc2)c(Cl)c1)c1cc(I)cc(I)c1O [Compound 3m, rafoxanide, reference compound] | accumulated in C. elegans | completely abolished molting | good mitochondrial-uncoupling activity | sparing | sparing | sparing | complete inhibition | worm level as share of the initial dose ([1]; at 6 and 12 h, initial dose 2 nmol/mg worm): > 75%; effect on cell viability of HEK 293T/17 cells [2]: no considerable effect on cell viability; inhibition of O. volvulus L3 molting ([3]; 1 μM, 24 h preincubation, molting assessed day 6): up to 84% |
| O=C(Nc1ccc(Oc2ccccc2)cc1)c1cc(I)cc(I)c1 [Compound 3e, 3,5-Diiodo-N-(4-phenoxyphenyl)benzamide] |  |  | loss of uncoupling activity |  |  |  |  |  |
| COc1c(I)cc(I)cc1C(=O)N(C)c1ccc(Oc2ccccc2)cc1 [Compound 3d, 3,5-Diiodo-2-methoxy-N-methyl-N-(4-phenoxyphenyl)benzamide] |  |  | loss of uncoupling activity |  |  |  |  |  |
| CN(C(=O)c1cc(I)cc(I)c1O)c1ccc(Oc2ccccc2)cc1 [Compound 3c, 2-Hydroxy-3,5-diiodo-N-methyl-N-(4-phenoxyphenyl)benzamide] |  |  | eradicated protonophoric activity |  |  |  |  |  |
| COc1c(I)cc(I)cc1C(=O)Nc1ccc(Oc2ccccc2)cc1 [Compound 3b, 3,5-Diiodo-2-methoxy-N-(4-phenoxyphenyl)benzamide] |  |  | loss of uncoupling activity |  |  |  |  |  |
| O=C(Nc1ccc2ccccc2c1)c1cc(I)cc(I)c1 [Compound 4c, 3,5-Diiodo-N-(naphthalen-2-yl)benzamide] |  |  | loss of uncoupling activity |  |  |  |  |  |
| COc1c(I)cc(I)cc1C(=O)Nc1ccc2ccccc2c1 [Compound 4b, 3,5-Diiodo-2-methoxy-N-(naphthalen-2-yl)benzamide] | accumulated in C. elegans | inhibited molting | loss of uncoupling activity; also recorded: devoid of protonophoric activity |  |  |  |  | worm concentration as share of the dose [1]: less than 50%; effect on O. volvulus L3 molting ([3]; 1 μM): did not show any impact on molting |
| O=C(Nc1ccc(-c2ccc(Cl)cc2)cc1)c1cc(I)cc(I)c1O [Compound 5c, N-(4′-Chloro-[1,1′-biphenyl]-4-yl)-2-hydroxy-3,5-diiodobenzamide] | accumulated in C. elegans |  |  | sparing | sparing | sparing | complete inhibition |  |
| COc1c(I)cc(I)cc1C(=O)Nc1ccc(Oc2ccc(Cl)cc2)cc1 [Compound 3i, N-(4-(4-Chlorophenoxy)phenyl)-3,5-diiodo-2-methoxybenzamide] | accumulated in C. elegans | only marginal inhibition | loss of uncoupling activity; also recorded: devoid of protonophoric activity | sparing | sparing | sparing | complete inhibition | effect on O. volvulus L3 molting ([3]; 100 μM): completely hindered L3 molting |
| O=C(Nc1ccc(Oc2ccc(Cl)cc2)cc1)c1cc(I)cc(I)c1O [Compound 3h, N-(4-(4-Chlorophenoxy)phenyl)-2-hydroxy-3,5-diiodobenzamide] | accumulated in C. elegans | completely abolished molting | mitochondrial-uncoupling activity | sparing | sparing | sparing | complete inhibition | effect on cell viability of HEK 293T/17 cells [2]: no considerable effect on cell viability; inhibition at 1 µM [3]: ≤ 84% |
| COc1c(I)cc(I)cc1C(=O)O [Compound 6b, 3,5-Diiodo-2-methoxybenzoic Acid] |  | no inhibition on molting | neither an OvCHT1 inhibitor nor a protonophore |  |  |  |  | OvCHT1 inhibitor or not (in words) [8]: neither an OvCHT1 inhibitor nor a protonophore |
| O=C(Nc1ccc(Oc2ccccc2)cc1)c1cc(I)cc(I)c1O [Compound 3a, 2-Hydroxy-3,5-diiodo-N-(4-phenoxyphenyl)benzamide] |  |  | mitochondrial-uncoupling activity |  |  |  |  |  |
| O=C(Nc1ccc(-c2ccccc2)cc1)c1cc(I)cc(I)c1O [Compound 5a, N-([1,1′-Biphenyl]-4-yl)-2-hydroxy-3,5-diiodobenzamide] | accumulated in C. elegans |  |  | sparing | sparing | sparing | complete inhibition |  |
| O=C(Nc1ccc(Oc2ccc(Cl)cc2)cc1)c1cc(I)cc(I)c1 [Compound 3j, N-(4-(4-Chlorophenoxy)phenyl)-3,5-diiodobenzamide] | accumulated in C. elegans |  | loss of uncoupling activity; also recorded: devoid of protonophoric activity | sparing | sparing | sparing | complete inhibition |  |
| N#CC(C#N)=NNc1cccc(Cl)c1 [CCCP, carbonyl cyanide m-chlorophenyl hydrazone, reference compound] | accumulated in C. elegans | fully inhibited the molting | a protonophore only |  |  |  |  | effect on O. volvulus L3 molting ([3]; 1 μM): did not show any impact on molting |
